Results as given in ChEMBL document CHEMBL4808178 (J Med Chem, 2021).
Values after ≈ are worked out from the molar mass of the structure shown. Active and inactive are the calls of the source. The rule behind the calls is not given here.

How the values were obtained:
[1] = Thermodynamic solubility of the compound in phosphate buffer at pH 6.8 after overnight incubation by shake flask method; type: physicochemical; conditions: read-out: Therm_solubility
Method in brief: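 Shake-flask method: solid added to pH 6.8 phosphate buffer at nominal 2 mg/mL, sonicated 10 min, shaken overnight 800 rpm at room temperature; phases separated by centrifugation 5000 rpm 20 min before supernatant quantitation.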

[2] = molecular target: Serine/threonine-protein kinase PLK1 (Homo sapiens) (UniProt P53350); assay: Inhibition of PLK1 (unknown origin) assessed as residual activity at 1 uM relative to control
Method in brief: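 Commercial profiling service against a 208-kinase panel; single concentration 1 μmol/L; residual kinase activity expressed relative to control.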

T-24 = assay: Cytotoxicity against human T24 cells assessed as reduction in cell viability incubated for 72 hrs by MTT assay; type: functional, cell-based; conditions: T-24, 72 h
Method in brief: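 About 5 × 10³ cells/well, seeded overnight at 37 °C, 5% CO₂, in DMEM or RPMI-1640 with 10% FBS and antibiotics. DMSO-dissolved compounds diluted in medium, exposure 72 h.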

[3] = molecular target: T1, Aldehyde dehydrogenase 1A1 (Homo sapiens) (UniProt P00352); assay: Inhibition of ALDH1A1 in human HCT116 cells assessed as reduction in mRNA transcriptional level at 20 uM after 24 hrs by RT-qPCR analysis; type: cell-based; conditions: HCT-116
T1 sequence (whole entry): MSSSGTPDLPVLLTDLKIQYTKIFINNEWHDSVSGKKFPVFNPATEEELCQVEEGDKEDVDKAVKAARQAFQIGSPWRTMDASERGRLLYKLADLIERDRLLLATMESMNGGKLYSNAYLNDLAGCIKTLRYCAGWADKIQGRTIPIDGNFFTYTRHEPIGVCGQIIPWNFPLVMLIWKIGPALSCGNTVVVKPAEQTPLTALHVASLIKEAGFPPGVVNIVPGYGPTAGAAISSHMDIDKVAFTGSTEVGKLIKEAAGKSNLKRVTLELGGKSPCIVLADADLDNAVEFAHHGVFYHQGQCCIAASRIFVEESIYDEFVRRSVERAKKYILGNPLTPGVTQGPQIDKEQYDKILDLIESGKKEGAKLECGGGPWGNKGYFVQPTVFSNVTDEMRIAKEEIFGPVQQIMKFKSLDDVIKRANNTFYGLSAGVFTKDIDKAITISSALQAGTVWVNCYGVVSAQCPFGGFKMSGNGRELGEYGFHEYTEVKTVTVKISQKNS
Method in brief: (§1)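 HCT-116 cells treated 24 h; total RNA by TRIZOL, one-step RT-qPCR: 55 °C 10 min, 95 °C 1 min, then 39 cycles of 95 °C 10 s and 60 °C 30 s, with melting-curve and no-template controls. β-Actin as internal standard; relative expression by 2^−ΔΔCt, mean ± SD (n = 3).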

HCT-116 [4] = assay: Inhibition of cell stemness in human HCT116 cells assessed as reduction in Nanog mRNA transcription levels at 20 uM after 24 hrs by RT-qPCR analysis; type: functional, cell-based
Method in brief: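 Sorted ALDH⁺ HCT-116 cells treated 24 h; TRIZOL RNA, one-step RT-qPCR (RT 10 min 55 °C; 95 °C 1 min; 39 cycles 95 °C 10 s/60 °C 30 s) with melting-curve check; β-actin reference; fold change by 2^−ΔΔCt; t test, mean ± SD, n = 3.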

HCT-116 [5] = assay: Inhibition of cell stemness in human HCT116 cells assessed as reduction in number of tumor spheres at 5 uM after 10 days by microscopic analysis; type: functional, cell-based; conditions: time 10.0 day
Method in brief: (§2)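 Sorted ALDH⁺ HCT-116 cells, 800/well, in serum-free DMEM with B27 (1:50), EGF 20 ng/mL, β-FGF 10 ng/mL; co-incubated with compound (5 μM) or DMSO vehicle for 10 days; sphere number, diameter and morphology scored from microscopy images; mean ± SD, n = 3.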

HCT-116 [6] = assay: Inhibition of cell stemness in human HCT116 cells assessed as reduction in size of tumor spheres at 5 uM after 10 days by microscopic analysis; type: functional, cell-based; conditions: time 10.0 day; method in brief: as §2
HCT-116 [7] = assay: Effect on Wnt/beta-Catenin signaling in human HCT116 cells assessed as reduction in cyclin-D1 mRNA level at 20 uM after 24 hrs by RT-qPCR analysis; type: functional, cell-based; method in brief: as §1
HCT-116 [8] = assay: Effect on Wnt/beta-Catenin signaling in human HCT116 cells assessed as upregulation of DKK1 protein level after 24 hrs by Western blotting analysis; type: functional, cell-based; conditions: dose 5-20 µM
Method in brief: (§3)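 HCT-116 cells at 2 × 10⁵ cells/mL in DMEM/10% FBS, grown 12 h at 37 °C, then treated 24 h (vehicle DMSO). Lysates quantified by BCA, run on 10% SDS-PAGE, PVDF transfer, blocked in 5% milk/TBST, primary antibodies 4 °C overnight, HRP secondary 2 h, chemiluminescent detection; normalized to β-actin, n = 3.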

HCT-116 [9] = assay: Induction of apoptosis in human HCT116 cells assessed as early apoptotic cells at 10 uM after 24 hrs by annexin V-FITC/propidium iodide staining based flow cytometry (reference value: 1%); type: functional
HCT-116 [10] = assay: Induction of cell cycle arrest in human HCT116 cells assessed as accumulation at G0/G1 phase at 20 uM after 24 hrs by propidium iodide-staining based flow cytometry (reference value: 48.89%); type: functional
HCT-116 [11] = assay: Induction of apoptosis in human HCT116 cells assessed as increase in Cyt c protein expression at 20 uM incubated for 24 hrs by Western blot analysis; type: functional, cell-based; method in brief: as §3
HCT-116 [12] = assay: Antitumor activity against human HCT116 cells xenografted in BALB/c athymic nude mouse assessed as tumor growth inhibition at 60 mg/kg, po administered twice daily for 4 weeks and measured every 3 days; type: functional; conditions: HCT-116, po, 672 h, read-out: TGI
Method in brief: (§4)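 Male BALB/c athymic nude mice, 5 weeks old, 16−18 g, given 0.2 mL of 5 × 10⁷ cells/mL HCT-116 in right armpit. At about 100 mm³, randomized to groups of five; intragastric dosing twice daily for 4 weeks. Tumor volume and body weight every 3 days; tumors weighed after sacrifice; organs HE-stained.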

HCT-116 [13] = assay: Antitumor activity against human HCT116 cells xenografted in BALB/c athymic nude mouse assessed as tumor growth inhibition at 90 mg/kg, po administered twice daily for 4 weeks and measured every 3 days; type: functional; conditions: HCT-116, po, 672 h, read-out: TGI; method in brief: as §4
[14] = Toxicity in BALB/c mouse xenografted with human HCT116 cells assessed as effect on heart tissue at 60 to 90 mg/kg, po administered twice daily for 4 weeks and measured every 3 days by HE staining based assay; type: organism-based, HCT-116; conditions: in vivo, 672 h, dose 60-90 mg/kg
Method in brief: (§5)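 Male 5-week BALB/c nude mice (16−18 g), 0.2 mL of 5 × 10⁷ cells/mL HCT-116 injected into right armpit; at ~100 mm³ randomized, 5/group; intragastric 60 or 90 mg/kg twice daily for 4 weeks; tumor volume and body weight every 3 days; after sacrifice heart, liver, spleen, lung, kidney HE-stained.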

[15] = Toxicity in BALB/c mouse xenografted with human HCT116 cells assessed as effect on spleen tissue at 60 to 90 mg/kg, po administered twice daily for 4 weeks and measured every 3 days by HE staining based assay; type: organism-based, HCT-116; conditions: in vivo, 672 h, dose 60-90 mg/kg; method in brief: as §5
[16] = Toxicity in BALB/c mouse xenografted with human HCT116 cells assessed as effect on kidney tissue at 60 to 90 mg/kg, po administered twice daily for 4 weeks and measured every 3 days by HE staining based assay; type: organism-based, HCT-116; conditions: in vivo, 672 h, dose 60-90 mg/kg; method in brief: as §5

Chain of Serine/threonine-protein kinase PLK1 (Homo sapiens) (P53350 whole entry): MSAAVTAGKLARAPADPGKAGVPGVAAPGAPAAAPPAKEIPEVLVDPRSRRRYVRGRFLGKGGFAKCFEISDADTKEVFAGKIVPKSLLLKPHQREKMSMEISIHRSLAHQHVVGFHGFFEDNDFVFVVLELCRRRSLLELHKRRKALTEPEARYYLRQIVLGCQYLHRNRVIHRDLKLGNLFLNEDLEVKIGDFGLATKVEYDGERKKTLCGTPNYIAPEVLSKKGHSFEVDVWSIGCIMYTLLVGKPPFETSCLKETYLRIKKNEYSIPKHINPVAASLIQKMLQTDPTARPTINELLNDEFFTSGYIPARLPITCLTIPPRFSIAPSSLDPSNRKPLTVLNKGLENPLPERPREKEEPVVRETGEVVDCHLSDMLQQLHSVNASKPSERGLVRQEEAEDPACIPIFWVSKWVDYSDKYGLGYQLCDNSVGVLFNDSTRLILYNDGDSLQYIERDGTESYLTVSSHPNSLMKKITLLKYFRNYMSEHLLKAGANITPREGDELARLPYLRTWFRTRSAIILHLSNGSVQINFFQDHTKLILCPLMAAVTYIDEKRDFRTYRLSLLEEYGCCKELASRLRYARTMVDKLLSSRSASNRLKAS

## O=C(NCCO)c1ccc2c(c1)nc(Nc1cccc(Cl)c1)c1ccncc12
[1]
  solubility thermodynamic: 0.89 µg/mL (≈ 2.27 µM)
[2]
  Activity: 40.5%
T-24
  IC50: 6.1 µM
[3]
  inhibition: Active
HCT-116 [4]
  inhibition: Active
HCT-116 [5]
  inhibition: Active
HCT-116 [6]
  inhibition: Active
HCT-116 [7]
  Activity: Active
HCT-116 [8]
  Activity: Dose-Dependent Effect
HCT-116 [9]
  Activity: 12.6%
HCT-116 [10]
  Activity: 72.92%
HCT-116 [11]
  Activity: Active
HCT-116 [12]
  inhibition in vivo at 60 mg/kg: 59%
HCT-116 [13]
  inhibition in vivo at 90 mg/kg: 69%
[14]
  Activity: Non-Toxic
[15]
  Activity: Non-Toxic
[16]
  Activity: Non-Toxic
